Reference: ChEMBL document CHEMBL4346672, “Antimicrobial and KPC/AmpC inhibitory activity of functionalized benzosiloxaboroles” (Eur J Med Chem, 2019)
≈ marks a conversion by molar mass, not a printed value.

Tests used:
Enterococcus faecalis = assay: Bactericidal activity against Enterococcus faecalis ATCC 29212 measured after 18 hrs by CLSI broth dilution method; format: functional; settings: ATCC 29212, 18 h
In short: (§1)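 Strains stored at -80 °C and subcultured twice on tryptic soy agar before testing. Compounds dissolved in DMSO. […] MBC then determined per CLSI recommendations.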

Pseudomonas aeruginosa [1] = assay: Inhibition of beta lactamase OXA-15 in Pseudomonas aeruginosa 852 assessed as potentiation of ceftazidime-induced antibacterial activity by measuring ceftazidime MIC at 16 mg/L incubated for 18 hrs by broth dilution method (reference value: >[…] mg/L)
Pseudomonas aeruginosa [2] = assay: Inhibition of beta lactamase AmpC in Pseudomonas aeruginosa MUW 700 assessed as potentiation of ceftazidime-induced antibacterial activity by measuring diameter of zone inhibition at 0.3 mg incubated for 18 hrs in presence of 30 ug ceftazidime by CLSI disc diffusion method (Rvb=11 mm)
In short: (§2)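 AmpC combination disc test on Mueller-Hinton agar, following EUCAST guidance and Yagi et al. Inhibition zones were compared between a CAZ-30 disc and a ceftazidime disc plus agent or PBA, each at 0.3 mg per disc. Plates were incubated at 35 °C for 18 h. A zone difference of at least 5 mm was counted as inhibition.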

[3] = test system: Klebsiella pneumoniae ATCC BAA-1705; assay: Inhibition of beta lactamase KPC-2 in Klebsiella pneumoniae ATCC BAA 1705 assessed as potentiation of ceftazidime-induced antibacterial activity by measuring ceftazidime MIC at 16 mg/L incubated for 18 hrs by broth dilution method
Acinetobacter baumannii [4] = assay: Inhibition of beta lactamase OXA-24 in Acinetobacter baumannii 181 assessed as potentiation of ceftazidime-induced antibacterial activity by measuring ceftazidime MIC at 16 mg/L incubated for 18 hrs by broth dilution method (reference value: >[…] mg/L)
Klebsiella pneumoniae [5] = assay: Inhibition of beta lactamase KPC-3 in Klebsiella pneumoniae 83 assessed as potentiation of meropenem-induced antibacterial activity by measuring meropenem MIC at 16 mg/L incubated for 18 hrs by broth dilution method (reference value: […] mg/L)
Pseudomonas aeruginosa [6] = assay: Inhibition of beta lactamase AmpC in Pseudomonas aeruginosa 700 assessed as potentiation of ceftazidime-induced antibacterial activity by measuring ceftazidime MIC at 16 mg/L incubated for 18 hrs by broth dilution method (reference value: >[…] mg/L)
Escherichia coli [7] = assay: Inhibition of beta lactamase CMY-2 in Escherichia coli 77 assessed as potentiation of ceftazidime-induced antibacterial activity by measuring diameter of zone inhibition at 0.3 mg incubated for 18 hrs in presence of 30 ug ceftazidime by CLSI disc diffusion method (Rvb=13 mm); in short: as §2
Escherichia coli [8] = assay: Inhibition of beta lactamase KPC-3 in Escherichia coli 82 TR assessed as potentiation of ceftazidime-induced antibacterial activity by measuring ceftazidime MIC at 16 mg/L incubated for 18 hrs by broth dilution method (reference value: […] mg/L)
[9] = target: Class A carbapenemase KPC-2 (Escherichia coli) (UniProt A8DS27); assay: Inhibition of beta lactamase KPC-2 in Escherichia coli 76 assessed as potentiation of ceftazidime-induced antibacterial activity by measuring ceftazidime MIC at 16 mg/L incubated for 18 hrs by broth dilution method (reference value: >[…] mg/L)
[10] = target: Class A carbapenemase KPC-2 (Escherichia coli) (UniProt A8DS27); assay: Inhibition of beta lactamase KPC-2 in Escherichia coli 76 assessed as potentiation of meropenem-induced antibacterial activity by measuring meropenem MIC at 16 mg/L incubated for 18 hrs by broth dilution method (reference value: >[…] mg/L)
Acinetobacter baumannii [11] = assay: Inhibition of beta lactamase OXA-24 in Acinetobacter baumannii 181 assessed as potentiation of meropenem-induced antibacterial activity by measuring meropenem MIC at 16 mg/L incubated for 18 hrs by broth dilution method (reference value: […] mg/L)
Klebsiella pneumoniae [12] = assay: Inhibition of beta lactamase KPC-3 in Klebsiella pneumoniae 81 assessed as potentiation of ceftazidime-induced antibacterial activity by measuring ceftazidime MIC at 16 mg/L incubated for 18 hrs by broth dilution method (reference value: >[…] mg/L)
Klebsiella pneumoniae [13] = assay: Inhibition of beta lactamase CMY-2 in Klebsiella pneumoniae 78 assessed as potentiation of ceftazidime-induced antibacterial activity by measuring ceftazidime MIC at 16 mg/L incubated for 18 hrs by broth dilution method (reference value: >[…] mg/L)
[14] = test system: Klebsiella pneumoniae ATCC BAA-1705; assay: Inhibition of beta lactamase KPC-2 in Klebsiella pneumoniae ATCC BAA 1705 assessed as potentiation of meropenem-induced antibacterial activity by measuring meropenem MIC at 16 mg/L incubated for 18 hrs by broth dilution method (reference value: […] mg/L)
[15] = test system: Klebsiella pneumoniae 700603; assay: Inhibition of extended-spectrum beta lactamase in Klebsiella pneumoniae ATCC 700603 assessed as potentiation of cefotaxime-induced antibacterial activity by measuring diameter of zone inhibition at 0.3 mg incubated for 18 hrs in presence of 10 ug cefotaxime by CLSI disc diffusion method (Rvb=19 mm)
In short: (§3)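 EUCAST ESBL combination disc test on Mueller-Hinton agar. Zones were compared between a ceftazidime or cefotaxime disc alone and the same disc plus agent at 0.3 mg per disc. Clavulanic acid discs at 0.01 mg per disc served as reference. Plates were incubated at 35 °C for 18 h. A difference of at least 5 mm was counted as inhibition.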

[16] = test system: Klebsiella pneumoniae 700603; assay: Inhibition of extended-spectrum beta lactamase in Klebsiella pneumoniae ATCC 700603 assessed as potentiation of ceftazidime-induced antibacterial activity by measuring diameter of zone inhibition at 0.3 mg incubated for 18 hrs in presence of 10 ug ceftazidime by CLSI disc diffusion method (Rvb=13 mm); in short: as §3
[17] = test system: Stenotrophomonas maltophilia; assay: Bactericidal activity against Stenotrophomonas maltophilia ATCC 13637 measured after 18 hrs by CLSI broth dilution method; format: functional; settings: ATCC 13637, 18 h; in short: as §1
[18] = Cytotoxicity against human MRC5 cells assessed as cell viability at 2 ug/ml incubated for 72 hrs by MTT assay; format: cell-based; settings: read-out: Activity
In short: (§4)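 MRC-5 pd30 human fibroblasts grown in MEM with 10% FBS, 2 mM L-glutamine, penicillin/streptomycin and 1% non-essential amino acids at 37 °C, 5% CO2. Exponentially growing cells trypsinized and seeded at 8×10^3 cells/well, then dosed 18 h later with 2-fold dilutions (0.5% DMSO final) for 72 h. MTT (1 mg/ml final) added for 1 h at 37 °C, formazan dissolved in DMSO, OD read at 570 nm. Four replicates, expressed as % viable versus control.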

[19] = Cytotoxicity against human MRC5 cells assessed as cell viability at 32 ug/ml incubated for 72 hrs by MTT assay; format: cell-based; settings: read-out: Activity; in short: as §4
[20] = Cytotoxicity against human MRC5 cells assessed as cell viability at 0.5 ug/ml incubated for 72 hrs by MTT assay; format: cell-based; settings: read-out: Activity; in short: as §4
[21] = Cytotoxicity against human MRC5 cells assessed as cell viability at 8 ug/ml incubated for 72 hrs by MTT assay; format: cell-based; settings: read-out: Activity; in short: as §4
[22] = Cytotoxicity against human MRC5 cells assessed as cell viability at 4 ug/ml incubated for 72 hrs by MTT assay; format: cell-based; settings: read-out: Activity; in short: as §4
[23] = Cytotoxicity against human MRC5 cells assessed as cell viability at 16 ug/ml incubated for 72 hrs by MTT assay; format: cell-based; settings: read-out: Activity; in short: as §4

Compound | MBC (Enterococcus faecalis) [µg/mL] | MIC (Pseudomonas aeruginosa [1]) [µg/mL] | inhibition zone (IZ) (Pseudomonas aeruginosa [2]) [mm] | MIC [3] [µg/mL] | MIC (Acinetobacter baumannii [4]) [µg/mL] | MIC (Klebsiella pneumoniae [5]) [µg/mL] | MIC (Pseudomonas aeruginosa [6]) [µg/mL] | inhibition zone (IZ) (Escherichia coli [7]) [mm] | MIC (Escherichia coli [8]) [µg/mL] | MIC [9] [µg/mL] | MIC [10] [µg/mL] | MIC (Acinetobacter baumannii [11]) [µg/mL] | MIC (Klebsiella pneumoniae [12]) [µg/mL] | MIC (Klebsiella pneumoniae [13]) [µg/mL] | MIC [14] [µg/mL] | inhibition zone (IZ) [15] [mm] | inhibition zone (IZ) [16] [mm] | MBC [17] [µg/mL] | viability at 72 h, 2 ug/ml [18] [%] | viability at 72 h, 32 ug/ml [19] [%] | also measured
C[Si]1(C)OB(O)c2ccc(C(F)(F)F)cc21 | 50 (≈ 203 µM) |  |  |  |  |  |  |  |  |  |  |  |  |  |  |  |  |  |  |  | 
C[Si]1(C)OB(O)c2c(F)c(F)c(F)c(F)c21 |  | > 64 | 11 | 64 | > 64 | 32 | > 64 | 22 | 32 | > 64 | > 64 | > 64 | 64 | 64 | 64 | 19 | 13 |  |  |  | 
C[Si]1(C)OB(O)c2c(F)c3c(c(F)c21)B(O)OC3 |  | > 64 | 11 | 64 | > 64 | 32 | > 64 | 20 | 32 | > 64 | > 64 | > 64 | 64 | > 64 | 64 | 19 | 13 | 400 (≈ 1480 µM) |  |  | 
C[Si]1(C)OB(O)c2cc3c(c(F)c21)COB3O |  | > 64 | 16 | 64 | > 64 | 32 | > 64 | 20 | 32 | > 64 | > 64 | > 64 | 64 | > 64 | 64 | 19 | 13 |  | 116 | 54.3 | viability at 72 h, 0.5 ug/ml [20]: 112%; viability at 72 h, 8 ug/ml [21]: 105%; viability at 72 h, 4 ug/ml [22]: 108%; viability at 72 h, 16 ug/ml [23]: 100%
C[Si]1(C)OB(O)c2ccc(Cl)c(Cl)c21 | 400 (≈ 1620 µM) |  |  |  |  |  |  |  |  |  |  |  |  |  |  |  |  | 400 (≈ 1620 µM) |  |  | 
C[Si]1(C)OB(O)c2ccc(F)c(F)c21 |  | > 64 | 14 | 64 | > 64 | 32 | > 64 | 22 | 32 | > 64 | > 64 | > 64 | 64 | 64 | 64 | 19 | 13 | 400 (≈ 1870 µM) | 113 | 74 | viability at 72 h, 0.5 ug/ml [20]: 108%; viability at 72 h, 8 ug/ml [21]: 111%; viability at 72 h, 4 ug/ml [22]: 111%; viability at 72 h, 16 ug/ml [23]: 99%
C[Si]1(C)OB(O)c2ccc(B(O)O)cc21 | 400 (≈ 1800 µM) | > 64 | 18 | 64 | > 64 | 8 | 32 | 22 | 32 | > 64 | > 64 | > 64 | 64 | 64 | 32 | 19 | 13 |  | 124 | 102 | viability at 72 h, 0.5 ug/ml [20]: 112%; viability at 72 h, 8 ug/ml [21]: 126%; viability at 72 h, 4 ug/ml [22]: 129%; viability at 72 h, 16 ug/ml [23]: 120%
C[Si]1(C)OB(O)c2ccc(Cl)cc21 |  |  |  |  |  |  |  |  |  |  |  |  |  |  |  |  |  | 200 (≈ 941 µM) |  |  | 
